Measured values from different studies.
Organism: Escherichia coli
Effect on: microbial growth

SMILES | technique | cells | strain | time | notes | MIC
CCCCCCC#Cc1cncc(-c2nnc(SCc3ccc([N+](=O)[O-])cc3)n2C)c1 | – | – | – | – | – | ≥ 20 µg/mL
CCCCCCC/C=C/C(=O)N1C(=O)/C(=C(\O)c2ccc(F)cc2)C(=O)C1CC(C)C (stereo not drawn) | – | K12 | K12 | – | – | > 200 µg/mL
CC(C)Oc1c(NC(=O)c2ccc(NC(=O)[C@H](CC(N)=O)NC(=O)c3ccc(NC(=O)c4ccc([N+](=O)[O-])c(OC(C)C)c4O)cc3)cc2)ccc(C(=O)Nc2ccc(C(=O)O)cc2)c1O | – | – | DSM1116 | – | – | > 64 µg/mL
Cc1ccc(C)n1-c1ccc(-c2nnc(-c3ccccc3Cl)[nH]2)cc1 | broth dilution | – | ATCC10536 | 18 h | – | 250 µg/mL
CC1=NN(CNc2c(O)c(S(=O)(=O)O)cc3ccccc23)C(=O)C1=NNn1c(-c2ccccc2)nc2ccccc2c1=O | broth dilution | – | – | 24 h | – | 41.8 µM
Cc1ccc2nc(-c3ccc([N+](=O)[O-])cc3)n(Cc3ccc(Cl)cc3)c2c1 | broth dilution | – | ATCC25922 | – | – | 64 µg/mL
C/C(O)=C1\C(=O)C(CC(C)C)N(C(=O)CCCCCc2ccccc2)C1=O (stereo not drawn) | – | K12 | K12 | – | – | > 200 µg/mL
C=CCn1c(-c2ccc([N+](=O)[O-])cc2)nc2ccc(C)cc21 | broth dilution | – | ATCC25922 | – | – | 64 µg/mL
COc1cc(Cc2cnc(N)nc2N)cc(OC)c1OC | – | – | – | – | – | ~0.2 µM
N=C(N)c1ccc(OCc2ccc(Br)cc2COc2ccc(C(=N)N)cc2)cc1 | – | – | BW25113 | – | – | ≥ 100 µg/mL
O=c1[nH]cc(F)c(=O)[nH]1 | broth dilution | – | – | 24 h | – | > 32 µg/mL
O=C(Nc1ccc([N+](=O)[O-])cc1F)c1ccccc1O | broth dilution | – | ATCC25922 | – | – | > 64 µg/mL
N=C(N)c1ccc(OCc2cccc(COc3ccc(C(=N)N)cc3)c2)cc1 | broth dilution | – | BW25113 | – | – | > 200 µg/mL
CC(C)Oc1c(NC(=O)c2ccc(NC(=O)[C@H](CC(N)=O)NC(=O)c3ccc(NC(=O)c4ccc(C5(C(F)(F)F)N=N5)cc4)cc3)cc2)ccc(C(=O)Nc2ccc(C(=O)O)cc2)c1O | – | – | DSM1116 | – | – | 16 µg/mL
CCCCCCC#Cc1cncc(-c2nnc(SCc3ccc([N+](=O)[O-])o3)n2C2CC2)c1 | – | – | – | – | – | ≥ 20 µg/mL
c1ccc2c(-c3nc4ccccc4[nH]3)c3ccccc3cc2c1 | broth dilution | – | ATCC25922 | – | – | 64 µg/mL
CC(C)Oc1c(NC(=O)c2ccc(NC(=O)[C@H](CC(N)=O)NC(=O)c3ccc(NC(=O)c4ccc(C#N)c(Cl)c4)cc3)cc2)ccc(C(=O)Nc2ccc(C(=O)O)cc2)c1O | – | – | DSM1116 | – | – | < 0.03 µg/mL
NC1CCCCc2c1[nH]c1cc(Cl)c(Cl)cc21 (stereo not drawn) | broth dilution | – | ATCC25922 | – | – | 8 µg/mL
Cc1ccc2nc(-c3ccc(F)cc3)n(Cc3ccccc3)c2c1 | broth dilution | – | ATCC25922 | – | – | 128 µg/mL
C[C@H](CCC(=O)NCCCNCCCCNCCCN)[C@H]1CC[C@H]2[C@@H]3[C@H](O)C[C@@H]4C[C@H](O)CC[C@]4(C)[C@H]3C[C@H](O)[C@]12C | broth dilution | – | MG1655 | 20 h | – | > 256 µg/mL
O=[N+]([O-])c1ccc(-c2nc3cc(Cl)ccc3[nH]2)o1 | broth dilution | – | ATTC25922 | – | – | 8 µg/mL
N=C(N)c1cccc(OCc2cccc(COc3cccc(C(=N)N)c3)c2)c1 | broth dilution | – | BW25113 | – | – | > 200 µg/mL
Cc1c(CN(C)C(=O)/C=C/c2cnc3c(c2)CC(NC(=O)OC(C)(C)C)C(=O)N3)oc2ccccc12 (stereo not drawn) | broth dilution | – | BAA2340 | – | clinical isolate | > 32 µg/mL
CC(C)Oc1c(NC(=O)c2ccc(NC(=O)[C@H](CC(N)=O)NC(=O)c3ccc(NC(=O)c4ccc(C#N)nc4)cc3)cc2)ccc(C(=O)Nc2ccc(C(=O)O)cc2)c1O | – | – | DSM1116 | – | – | ≤ 0.03 µg/mL
O=C(Cc1cc(O)c(O)c(O)c1)NCCCCCCCC[P+](c1ccccc1)(c1ccccc1)c1ccccc1.[Br-] | broth dilution | – | ATCC25922 | 18 h | – | > 32 µg/mL
COc1c(C)c(O)c(C)c(O)c1C(=O)/C=C/c1ccccc1 | broth dilution | – | ATCC25922 | – | – | 1250 µg/mL
Clc1ccc(NCc2ccc(Oc3ccccn3)cc2)cc1 | – | – | – | – | – | > 50 µg/mL

SMILES | technique | cells | strain | time | notes | MIC
N=C(N)c1ccc(OCc2ccccc2COc2ccc(C(=N)N)cc2)cc1 | broth dilution | – | BW25113 | – | – | > 200 µg/mL
O=[N+]([O-])c1ccc(O)c2ncccc12 | broth dilution | – | ATCC35218 | – | – | 4 µg/mL
CNc1cccc2cc(C(=O)NCc3ccc(C(=O)O)cc3)c(=O)[nH]c12 | broth dilution | – | ATCC25922 | – | – | > 64 µg/mL
Clc1ccc(-c2nc3ccccc3[nH]2)c(Cl)c1 | broth dilution | – | ATCC25922 | – | – | 128 µg/mL
C[C@H]1[C@H](NC(=O)/C(=N\OC(C)(C)C(=O)O)c2csc(N)n2)C(=O)N1S(=O)(=O)O | agar dilution | – | ATCC25 | – | – | 0.06 µg/mL
CSc1ccc(-c2nc3ccccc3[nH]2)cc1 | broth dilution | – | ATCC25922 | – | – | 64 µg/mL
CC(C)Oc1c(NC(=O)c2ccc(NC(=O)[C@H](CC(N)=O)NC(=O)c3ccc(NC(=O)c4ccc(C#N)cc4)cc3)cc2)ccc(C(=O)Nc2ccc(C(=O)O)cc2)c1O | – | – | DSM1116 | – | – | 0.5 µg/mL
Brc1ccc(NCc2ccc(Oc3ccccn3)cc2)cc1 | – | – | – | – | – | > 25 µg/mL
CO[C@H]1/C=C/O[C@@]2(C)Oc3c(C)c(O)c4c(O)c(c(/C=N/N5CCN(C)CC5)c(O)c4c3C2=O)NC(=O)/C(C)=C\C=C\[C@H](C)[C@H](O)[C@@H](C)[C@@H](O)[C@@H](C)[C@H](OC(C)=O)[C@@H]1C | – | – | ATCC25922 | – | – | 4 µg/mL
Cc1cc(C)n(C(=O)c2ccc(-n3c(C)ccc3C)cc2)n1 | broth dilution | – | ATCC10536 | 18 h | – | 250 µg/mL
N=C(N)c1ccc(OCc2ccc(-c3ccccc3)cc2COc2ccc(C(=N)N)cc2)cc1 | broth dilution | – | W3110 | – | – | > 200 µg/mL
CCCCCCCCCC(=O)Oc1c(C)c(O)c(C(=O)/C=C/c2ccccc2)c(OC)c1C | broth dilution | – | ATCC25922 | – | – | 5000 µg/mL
N=C(N)c1ccc(OCCCCCOc2ccc(C(=N)N)cc2)cc1 | broth dilution | – | W3110 | – | – | > 200 µg/mL
O=C(Nc1ncc([N+](=O)[O-])s1)c1cccc(C(F)(F)F)c1 | – | – | – | – | – | < 50 µM
O=C(O)c1cn(C2CC2)c2cc(N3CCNCC3)c(F)cc2c1=O | broth dilution | – | ATCC25922 | – | – | 16 µg/mL
N=C(N)c1cccc(OCc2ccc(COc3cccc(C(=N)N)c3)cc2)c1 | broth dilution | – | BW25113 | – | – | > 200 µg/mL
CCCCCCC/C=C/C(=O)N1C(=O)/C(=C(\O)CCCC)C(=O)C1CC(C)C (stereo not drawn) | – | K12 | K12 | – | – | > 200 µg/mL
CC(C)Oc1c(NC(=O)c2ccc(NC(=O)[C@H](CC(N)=O)NC(=O)c3ccc(NC(=O)c4ccc(N)cc4)cc3)cc2)ccc(C(=O)Nc2ccc(C(=O)O)cc2)c1O | – | – | DSM1116 | – | – | 2 µg/mL
CC(NCCCN)c1cc2cc(Br)ccc2[nH]1 (stereo not drawn) | broth dilution | – | ATCC25922 | – | – | 128 µg/mL
O=C(CCCCCCCCCC[P+](c1ccccc1)(c1ccccc1)c1ccccc1)Nc1cc(O)c(O)c(O)c1.[Br-] | broth dilution | – | ATCC25922 | 18 h | – | > 32 µg/mL
Cc1ccc(C)n1-c1ccc(-c2nnco2)cc1 | broth dilution | – | ATCC10536 | 18 h | – | 4 µg/mL
COc1c(C)c(OC(=O)c2ccccc2)c(C)c(O)c1C(=O)/C=C/c1ccccc1 | broth dilution | – | ATCC25922 | – | – | 5000 µg/mL
CC1=NN(CNC(=O)c2ccccc2)C(=O)C1=NNn1c(-c2ccccc2)nc2ccccc2c1=O | broth dilution | – | – | 24 h | – | 51.9 µM
CC(C)Oc1c(NC(=O)c2ccc(NC(=O)[C@H](CC(N)=O)NC(=O)c3ccc(NC(=O)CCc4ccc(C#N)cc4)cc3)cc2)ccc(C(=O)Nc2ccc(C(=O)O)cc2)c1O | – | – | DSM1116 | – | – | 0.125 µg/mL
Cc1ccc2nc(-c3ccc(N(C)C)cc3)[nH]c2c1 | broth dilution | – | ATCC25922 | – | – | 64 µg/mL
CC(C)Oc1c(NC(=O)c2ccc(NC(=O)[C@H](CC(N)=O)NC(=O)c3ccc(NC(=O)C(C)Oc4ccccc4)cc3)cc2)ccc(C(=O)Nc2ccc(C(=O)O)cc2)c1O (stereo partly drawn) | – | – | DSM1116 | – | – | > 64 µg/mL
N=C(N)c1ccccc1OCc1ccc(COc2ccccc2C(=N)N)cc1 | broth dilution | – | BW25113 | – | – | > 200 µg/mL
